A selection: hits, their analogues and other compounds. The true share with any hit is near 3.8%.
GPR7 antag = GPR7 receptor antagonists, primary screen, cell-based, fluorescence, single concentration; inhibition, % at 4.4 µM; 1.1% of 290,000 active; AID 1861, 2009; Neuropeptides B/W receptor type 1 (Homo sapiens), P48145; GPR7-expressing cells, fluorescence antagonist assay; in the data active = inhibition above about 16%, passing the limit was not always enough;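 note: cells stimulated with the agonist NPW; 0% = agonist with vehicle and 100% = vehicle without agonist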
OX1R antag-1 = OX1R (HCRTR1) antagonists, primary screen, fluorescence, CHO/OX1R cells, Fluo-8 calcium, orexin A; AID 434989, 2010; Fluo-8 calcium fluorescence; 0.43% of 330,000 active; inhibition, % at 5 µM; Orexin/Hypocretin receptor type 1 (Homo sapiens), O43613;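 active = inhibition above its plate's threshold, mean inhibition of all tested compounds on the plate plus 3 SD, cut at about 37% in these data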;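 note: 0% = orexin A challenge wells and 100% = SB-334867-A antagonist wells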
Target sequence (O43613 whole entry, looked up): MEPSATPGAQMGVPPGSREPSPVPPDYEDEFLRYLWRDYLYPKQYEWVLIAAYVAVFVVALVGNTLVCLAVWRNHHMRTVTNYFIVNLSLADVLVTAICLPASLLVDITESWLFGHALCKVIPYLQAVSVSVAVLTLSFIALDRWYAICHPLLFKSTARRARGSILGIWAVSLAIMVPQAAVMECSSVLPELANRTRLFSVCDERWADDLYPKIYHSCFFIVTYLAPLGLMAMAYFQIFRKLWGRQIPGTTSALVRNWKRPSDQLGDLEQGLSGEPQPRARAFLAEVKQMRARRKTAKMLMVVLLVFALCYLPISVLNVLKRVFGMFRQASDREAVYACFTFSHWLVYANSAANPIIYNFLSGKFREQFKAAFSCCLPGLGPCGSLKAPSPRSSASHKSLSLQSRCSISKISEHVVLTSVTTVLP
CHO parental Ca = ATP-evoked calcium signal inhibitors, parental CHO, primary screen, counter-screen for OX1R antagonist project, cell-based, fluorescence, Fluo-8 calcium dye; 0.63% of 330,000 active; parental CHO-K1, ATP-induced calcium, Fluo-8 fluorescence; inhibition, % at 5.6 µM;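 active = inhibition above that plate's mean sample inhibition plus 3 SD, cut at about 26% in these data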;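 note: 0% = ATP-challenged DMSO wells and 100% = DMSO wells without ATP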
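Material: parental CHO cells / Compound: single nominal dose of 5.6 µM per compound / Signal: Fluo-8 fluorescence / Replicates: singlicate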
OX1R antag-2 = antagonists of human orexin 1 receptor (OX1R); Orexin/Hypocretin receptor type 1 (Homo sapiens), O43613; OX1R-expressing cells, FRET antagonist read-out; inhibition, % at 6.6 µM; 1.8% of 330,000 active; AID 485270, 2010; in the data active = inhibition mostly above about 38%, no sharp cut-off; inactive = mostly below about 40%;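 note: 0% = agonist challenge alone and 100% = reference antagonist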
MPTP inh = mitochondrial permeability transition pore inhibitors, primary screen, biochemical, isolated mouse mitochondria, absorbance; Ca2+ swelling absorbance, 30 min; inhibition, % at 10 µM; 1.4% of 360,000 active;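 active = inhibition of 50% or more, scaled per plate between neutral and stimulator controls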;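 note: 0% = DMSO wells given calcium and 100% = 1 mM EGTA wells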
MPTP counter = fluorescence retest of MPTP screen hits in isolated mitochondria, single concentration. AID 624504, 2012. membrane potential, Rhodamine 123 fluorescence. 78% of 5,000 active. shares compounds with MPTP inh. inhibition, % at 10 µM; in the data active = inhibition above about 22%;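 note: 0% = DMSO vehicle and 100% = positive control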
MPTP abs DR = mitochondrial permeability transition pore inhibitors, dose response, biochemical, absorbance, uHTS hits. 58% of 780 active. isolated mitochondria swelling. IC50, µM. shares compounds with MPTP inh; in the data active = IC50 below about 20 µM
MPTP cs DR = fluorescent counter-screen in isolated mitochondria, dose response, counter-screen for MPTP inhibitor project, biochemical, fluorescence, uHTS hits; shares compounds with MPTP inh; AID 651564, 2012; 49% of 780 active; isolated mitochondria counterscreen, fluorescence read-out; IC50, µM; in the data active = IC50 below about 80 µM
Numbers without * were called inactive; i = inactive; · = no result shown.

SMILES | GPR7 antag | OX1R antag-1 | CHO parental Ca | OX1R antag-2 | MPTP inh | MPTP counter | others
Cc1ccccc1N=Nc1c(O)n(C)c2ccccc12 | -8 | -1 | -6 | 2 | 0 | ·
CNC(=O)CSc1nc2[nH]ncc2c(=O)[nH]1 | -5 | -3 | 1 | 10 | 1 | ·
O=C(OCc1ccc([N+](=O)[O-])cc1)C1CC(=O)N(CCc2ccccc2)C1 (configuration not stated) | · | -21 | -25 | 15 | 1 | ·
C[C@H]1CN([C@@H](C)CO)C(=O)c2cc(Br)cnc2O[C@H]1CN(C)C(=O)c1ccccn1 | · | · | · | · | 0 | ·
C[n+]1c2n(c3ccccc31)N=C(c1cc(C(C)(C)C)c(O)c(C(C)(C)C)c1)CS2 | 70* | -4 | 18 | 10 | 94* | 103*
COc1ccc(NS(=O)(=O)c2ccc3oc(SCc4ccc(F)cc4)nc3c2)cc1 | -4 | 8 | 1 | 28 | 60* | 50*
COC(=O)c1ccccc1NC(=O)CN1CCN(C23CC4CC(CC(C4)C2)C3)CC1 | 18 | -18 | -20 | 5 | 2 | ·
Cc1ccccc1OC(C)C(=O)Nc1ccc2c(c1)OCCO2 (configuration not stated) | 0 | -11 | 8 | 6 | 2 | ·
Cc1ccc(NC(=O)CCN2C(=O)NC3(CCCC3)C2=O)cc1 | · | · | · | · | 0 | ·
COc1ccc(N2C(=O)C(CN3CCN(C)CC3)C2c2ccccc2)cc1 (configuration not stated) | -5 | -28 | -11 | 17 | 0 | ·
Cn1c(=O)c2c([nH]c(OCc3ccc(Cl)cc3Cl)[n+]2Cc2ccc(F)cc2)n(C)c1=O | -7 | -17 | -13 | 2 | 50* | 7 | MPTP abs DR=>100;MPTP cs DR=>80
COc1cccc(NC(=O)C(=O)NCC2CCCN2S(=O)(=O)c2ccccc2)c1 (configuration not stated) | · | -17 | -21 | 45 | 0 | ·
O=C(Nc1cccc2c1[nH]c1ccccc12)C(F)(F)F | -8 | 1 | 10 | 22 | 99* | 87*
O=[N+]([O-])c1cc2c(c([N+](=O)[O-])c1)Nc1ccccc1O2 | · | · | · | · | 55* | 61*
O=C(NC1CCCC1)c1ccc2c(c1)N(Cc1ccccc1)CCS2 | 7 | -6 | -23 | 18 | 0 | ·
COc1ccc(OC)c(N/C=C/C(=C(C#N)C#N)N(C)C)c1 | 1 | -24 | -21 | 44 | -1 | ·
N/C(=N\NS(=O)(=O)c1ccc(Cl)cc1)c1ccccn1 | · | -16 | -1 | 10 | 1 | ·
CCCN1Cc2cccc(C(=O)NC(CC(=O)OCC)c3ccc(OC(C)C)cc3)c2C1=O (configuration not stated) | -20 | -12 | -17 | 30 | 2 | ·
CCN1CCN(c2cc(SC(C)C)nc(-c3ccc(OC)cc3)n2)CC1 | -7 | · | · | · | 78* | -16 | MPTP abs DR=10*;MPTP cs DR=62*
CC(=O)OCCN(C)c1cc(SC(C)C)c2nonc2c1[N+](=O)[O-] | -9 | -21 | -1 | 27 | 1 | ·
CSCCC(NC(=O)COc1ccccc1)C(=O)N1CCN(c2ccccc2O)CC1 (configuration not stated) | · | -27 | -9 | 13 | -1 | ·
CCN(Cc1ccccc1)S(=O)(=O)c1ccc(C(=O)N(CCCN(C)C)c2nc3cc(OC)ccc3s2)cc1 | · | -32 | -14 | 27 | 65* | -12 | MPTP abs DR=i;MPTP cs DR=30*
CCOC(=O)C1(CCOc2ccccc2)CCN(Cc2ccccc2O)CC1 | -4 | -19 | -21 | 21 | 2 | ·
O=C(O)CCCCCNS(=O)(=O)/C=C/c1ccccc1 | -9 | -11 | 7 | 15 | -2 | ·
COc1ccc2c(c1)-c1c(ssc1=S)C(C)(C)N2S(=O)(=O)c1ccc(C)cc1 | -4 | -17 | -13 | 5 | 3 | ·
SMILES | GPR7 antag | OX1R antag-1 | CHO parental Ca | OX1R antag-2 | MPTP inh | MPTP counter | others
O=C(c1cccc(S(=O)(=O)N2CCN(c3ccccc3)CC2)c1)N1CCCC(C(F)(F)F)C1 (configuration not stated) | · | -2 | 34* | 21 | 68* | 71*
O=C(Nc1ncc([N+](=O)[O-])s1)c1cccc([N+](=O)[O-])c1 | -8 | -4 | 13 | 39* | 56* | 79*
CCOC(=O)C1=CC[C@@H](c2ccco2)N(S(=O)(=O)c2ccc(C)cc2)[C@H]1C(=O)OCC | · | -23 | -27 | 9 | 0 | ·
CCOC(=O)Cc1csc(NC(=O)c2ccc(NC(C)=O)cc2)n1 | -3 | -23 | -15 | 9 | 0 | ·
Cc1ccc(C)c(NC(=S)N2CCC(NC(=O)c3ccc(F)cc3)CC2)c1 | 4 | -35 | -12 | 2 | -2 | ·
CCC(C)N=Cc1c(Nc2ccccc2)nc2c(C)cccn2c1=O (configuration not stated) | -7 | -4 | 4 | 13 | 7 | ·
Cc1ccc(-c2cc(C(=O)Nc3cccnc3)[nH]n2)c(O)c1C | -3 | -14 | -5 | 58 | 62* | 71*
O=C(NCCCN1CCCC1)c1ccc2c(c1)N(Cc1cccc(Cl)c1)C(=O)c1ccccc1S2=O (configuration not stated) | 25 | 0 | -10 | 16 | -1 | ·
CC(C)(C)CC(C)(C)NCC(O)COc1ccc2c(c1)CCC2 (configuration not stated) | 4 | -29 | -23 | 8 | 95* | -12 | MPTP abs DR=4.2*;MPTP cs DR=48*
CC1CN(S(=O)(=O)c2ccc(NC(=O)c3cc(-c4ccccc4O)n[nH]3)cc2)CC(C)O1 (configuration not stated) | -17 | 5 | -4 | 9 | 79* | 72*
CCOC(=O)[C@@H]1[C@H]2COc3cc(OC)ccc3[C@H]2N2C(=O)N(c3ccc(C)cc3)C(=O)[C@@]12C | -5 | -24 | -25 | 26 | -2 | ·
CCc1ccc(S(=O)(=O)NCc2ccc(C(=O)NCCN(Cc3ccccc3)C(C)C)cc2)cc1 | · | · | · | · | 97* | 93*
Cc1ccc(NC(=O)CSc2ccccc2NC(=O)c2ccccc2Cl)cc1Cl | -12 | -15 | -10 | 26 | 90* | 87*
O=C(Nc1ncc(Cc2cc(Cl)ccc2Cl)s1)c1ccc([N+](=O)[O-])cc1 | 5 | -14 | -29 | 14 | 51* | -4 | MPTP abs DR=>100;MPTP cs DR=<2.5*
COc1ccccc1C1=NOC(Cn2c(NCCOCCO)nc3c2c(=O)n(C)c(=O)n3C)C1 (configuration not stated) | -14 | -20 | -8 | 12 | -1 | ·
Cc1nc(Nc2ccccc2)[nH]c(=O)c1CCC(C)C | -10 | -18 | -8 | 17 | 57* | 58*
CC1(CCc2ccccc2)NC(=O)N(CC(=O)N2CC(=O)Nc3ccccc32)C1=O (configuration not stated) | 2 | -4 | -18 | 8 | 1 | ·
Oc1ccc2ccccc2c1/C=N/c1nccs1 | -7 | 3 | 16 | 23 | 1 | ·
COc1ccc(CN2CCC(C(=O)Nc3ccc(Oc4cccnc4)cc3)CC2)c(C)c1C | 8 | -15 | 1 | 10 | 83* | 91*
CCn1c(=O)c2ccccc2n2c(SCC(=O)N3CCCc4ccccc43)nnc12 | -6 | -15 | -23 | -1 | 54* | 3 | MPTP abs DR=>100;MPTP cs DR=>80
O=C(CN1CCOCC1)Nc1cccc(C(=O)Nc2cccc(C(F)(F)F)c2)c1 | -17 | -18 | -4 | 13 | 2 | ·

Assay outcomes as filed in PubChem.
